# Screens from PubChem BioAssay.
# T cell HTS = modulators of CD8 T cell-vesicle binding, primary screen, mouse 2C CD8+ T cells, flow cytometry; 2C CD8+ T cell-vesicle binding; hits give low values; response (vesicle binding), % at 7 µM; 330,000 compounds, 0.068% hits; AID 2052, 2009;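 active = response, share of CD8 T cells binding vesicles, and their 90th percentile fluorescence all below set limits, cut at about 80% in these data, passing the limit was not always enough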;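 note: values below 100% mean blocked vesicle binding to the CD8+ T cells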
#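 Assay system: 2C TCR transgenic mouse naive CD8+ T cells, MACS-purified | Read-out: CD8+ gate FL2 mean fluorescence as % of same-row positive control | Signal: High-throughput flow cytometry with anti-B7-1 and anti-CD8 staining | Timing: Binding step 1.5 h, 37 °C, antibody labelling 20 min, ice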
# PP1 inh = PP1-alpha phosphatase inhibitors, primary screen, counter-screen for PP5 inhibitor project, biochemical, fluorescence, OMFP substrate, single point. Serine/threonine-protein phosphatase PP1-alpha catalytic subunit (Homo sapiens), P62136. purified PP1alpha. inhibition, % at 6.7 µM. 320,000 compounds, 0.9% hits. AID 2235, 2010;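 active = inhibition above the mean inhibition of all tested compounds plus 3 SD, computed separately for each screening campaign, cut at about 15% in these data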
# m5-HT2A agonist = mouse Htr2a agonists via beta-arrestin recruitment, primary screen, cell-based, luminescence; 5-hydroxytryptamine receptor 2A (Mus musculus), P35363; CHO-K1 mHTR2A beta-arrestin complementation; percent of 30 µM serotonin response; activation, % at 7.6 µM; 360,000 compounds, 0.66% hits; AID 624169, 2012;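 active = activation above a run cutoff, the mean activation of all tested compounds plus 3 SD, cut at about 14% in these data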;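 note: 0% = plate median of compound wells and 100% = 30 µM serotonin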
# Target sequence (P35363 whole entry, looked up): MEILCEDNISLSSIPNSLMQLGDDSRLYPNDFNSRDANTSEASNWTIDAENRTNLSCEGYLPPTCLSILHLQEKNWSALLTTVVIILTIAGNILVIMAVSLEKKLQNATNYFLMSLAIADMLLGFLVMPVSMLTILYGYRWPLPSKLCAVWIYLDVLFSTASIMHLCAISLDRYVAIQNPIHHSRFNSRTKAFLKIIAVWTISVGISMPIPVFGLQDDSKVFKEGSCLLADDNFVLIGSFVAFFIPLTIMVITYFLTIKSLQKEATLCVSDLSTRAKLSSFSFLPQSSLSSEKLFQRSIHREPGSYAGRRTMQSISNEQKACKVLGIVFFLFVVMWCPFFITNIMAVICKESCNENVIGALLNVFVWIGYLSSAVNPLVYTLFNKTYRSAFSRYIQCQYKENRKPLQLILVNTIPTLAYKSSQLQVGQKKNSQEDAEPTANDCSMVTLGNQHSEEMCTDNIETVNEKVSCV
# GASC-1 inh = inhibitors of GASC-1 histone demethylase, primary screen, biochemical, fluorescence, DELFIA europium; Lysine-specific demethylase 4C (Homo sapiens), Q9H3R0; GST-JMJD2C(1-420) H3K9me3 demethylation; inhibition, % at 2.35 µM; 330,000 compounds, 0.069% hits; AID 2099, 2009;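 active = more than half of a compound's replicate wells show inhibition beyond 50%, single wells judged on their own value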;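 note: signal counts dimethyl H3K9 product captured on neutravidin plate; 0% = median of DMSO wells and 100% = 0.3 times that DMSO median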
# PP5 inh = PP5 phosphatase inhibitors, primary screen, biochemical, fluorescence | purified PP5c, OMFP substrate fluorescence | inhibition, % at 6.7 µM | 320,000 compounds, 0.18% hits;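 active = inhibition above the campaign's mean inhibition across all tested compounds plus 3 SD, cut at about 9.5% in these data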;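 note: 0% = DMSO only and 100% = 100 µM cantharidin control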
# MOR ag counter = OPRM1 agonists via beta-arrestin recruitment, confirmation, counter-screen for mouse HTR2A agonist project, cell-based, luminescence, single concentration; shares compounds with m5-HT2A agonist; activation, % at 9.3 µM; 2,300 compounds, 5.3% hits; U2OS OPRM1 beta-arrestin PathHunter; DMSO 0%, DAMGO 9.3 µM 100%;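 active = mean activation above the mean of DMSO-only wells plus 3 SD, cut at about 0.5% in these data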
# m5-HT2A ag conf = mouse HTR2A agonists, beta-arrestin recruitment, confirmation, cell-based, luminescence, CHO-K1 PathHunter, triplicate; shares compounds with m5-HT2A agonist; DMSO 0%, 30 µM serotonin 100%; activation, % at 7.6 µM; 2,300 compounds, 19% hits; AID 624381, 2012;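 active = mean activation across triplicates above the hit threshold derived in the original primary screen, cut at about 15% in these data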
# Active calls of the source: *; i = inactive; . = not tested or not shown. A selection: hits, their analogues and other compounds. The true share with any hit is near 1.7%.
SMILES,T cell HTS,PP1 inh,m5-HT2A agonist,GASC-1 inh,PP5 inh,MOR ag counter,m5-HT2A ag conf
CC(C)(C)NC(=O)C(c1cc2ccccc2o1)n1c(=O)c(-c2cc3ccccc3[nH]2)nc2ccccc21 (configuration not stated),.,.,31*,.,.,0,2
CN1CCN(C(=O)C(=O)c2cn(CC(=O)N3CCCCCC3)c3ccccc23)CC1,.,.,-3,.,.,.,.
Nc1ncnc(N)c1N=Nc1ccccc1,168,.,21*,6,.,-1,-2
Cc1cc(Cl)c(OCCCNCc2ccccc2)c(Br)c1,311,5,20*,-1,2,0,10
CCOC(=O)C1CCN(S(=O)(=O)c2ccc3[nH]c(=O)ccc3c2)CC1,659,3,-4,-8,3,.,.
S=c1[nH]cc(-c2ccccc2)n1-c1cccc(Cl)c1,227,5,0,-4,2,.,.
Cc1ccc(O)c(NC(=S)NC(=O)C(C)C)c1,146,2,1,-10,2,.,.
CC(=O)N1c2ccc(S(=O)(=O)N(C)Cc3ccco3)cc2CC1C (configuration not stated),193,-1,14,7,-2,.,.
CCc1nn(CC(=O)NCCc2ccc(S(N)(=O)=O)cc2)c(=O)c2cc3sccc3n12,412,-4,27*,8,0,-1,-2
Cc1ccccc1-n1ncc2c1CC(C)(C)CC2NC(=O)C1=CC(=O)CC(C)(C)O1 (configuration not stated),350,0,32*,-6,1,-1,-3
CCCN1CCC(=NNc2ccc(S(=O)(=O)N3CCOCC3)cc2[N+](=O)[O-])CC1,149,-1,17*,20,-3,0,1
N#CCC(=O)N/N=C/c1c2ccccc2cc2ccccc12,327,.,-5,-3,.,.,.
O=[N+]([O-])c1cccc2cnccc12,.,.,15*,.,.,0,1
O=c1c(-c2ccccc2)nc2ccccc2n1C(CCc1ccccc1)c1nc2ccccc2[nH]1 (configuration not stated),.,.,-5,.,.,.,.
CC(=O)Oc1ccc(Cl)cc1/C=C/c1ccc2ccccc2n1,248,2,-1,-3,1,.,.
CC(C)(C)NC(=S)NNC(=O)c1cccc(Br)c1,394,0,-2,-6,0,.,.
C=C(C)c1cccc(C(C)(C)NC(=O)Nc2ccc(OC)nc2)c1,188,1,45*,-9,0,0,16*
CCOC(=O)C1=C(C)N[C@@]2(O)c3ccccc3C(=O)[C@@]12O,259,0,3,-10,6,.,.
Cc1ccnc(NC(=O)c2cccc(NC(=O)CC3SC(N4CCCCC4)=NC3=O)c2)c1 (configuration not stated),476,-1,15*,-7,5,0,-1
Cc1ccccc1-n1ncc2c1CC(C)(C)CC2NC(=O)C1CCC1 (configuration not stated),171,-4,2,-3,2,.,.
CC1=CC=CN2CC(O)CN=C12 (configuration not stated),236,-1,28*,-1,2,-1,-3
CCCCCC(=O)Nc1cccc(C2=NOC3(C2)C[C@H](C(N)=O)N(C(=O)COc2ccc(Cl)cc2)C3)c1 (some centres not stated),530,-4,22*,-20,7,0,7
COc1cc(-c2ccc3c(=O)c4ccccc4n(C)c3c2)cc(OC)c1OC,104,0,18*,-3,0,0,1
O=C1C=C(Nc2ccc(Cl)cc2)C(=O)N1c1ccc(Cl)cc1,127,-1,5,1,2,.,.
CCOC(=O)Cn1c(=O)n(Cc2ccc(C)cc2)c(=O)c2cccnc21,.,4,50*,9,2,-1,-3
